Data as given in ChEMBL document CHEMBL2046381, “Defining the mechanism of action and enzymatic selectivity of psammaplin A against its epigenetic targets” (J Med Chem, 2012).
Active and inactive are the calls of the source. Unless noted, no cut-off for these calls is given here.

What was measured:
[1] = target: T1, Protein deacetylase HDAC6 (Homo sapiens, UniProt Q9UBN7); test: Inhibition of human recombinant HDAC6 using Boc-lys(Ac)-AMC as substrate preincubated for 20 mins with substrate measured after 60 mins by fluorescence analysis
T1 sequence (Q9UBN7 whole entry): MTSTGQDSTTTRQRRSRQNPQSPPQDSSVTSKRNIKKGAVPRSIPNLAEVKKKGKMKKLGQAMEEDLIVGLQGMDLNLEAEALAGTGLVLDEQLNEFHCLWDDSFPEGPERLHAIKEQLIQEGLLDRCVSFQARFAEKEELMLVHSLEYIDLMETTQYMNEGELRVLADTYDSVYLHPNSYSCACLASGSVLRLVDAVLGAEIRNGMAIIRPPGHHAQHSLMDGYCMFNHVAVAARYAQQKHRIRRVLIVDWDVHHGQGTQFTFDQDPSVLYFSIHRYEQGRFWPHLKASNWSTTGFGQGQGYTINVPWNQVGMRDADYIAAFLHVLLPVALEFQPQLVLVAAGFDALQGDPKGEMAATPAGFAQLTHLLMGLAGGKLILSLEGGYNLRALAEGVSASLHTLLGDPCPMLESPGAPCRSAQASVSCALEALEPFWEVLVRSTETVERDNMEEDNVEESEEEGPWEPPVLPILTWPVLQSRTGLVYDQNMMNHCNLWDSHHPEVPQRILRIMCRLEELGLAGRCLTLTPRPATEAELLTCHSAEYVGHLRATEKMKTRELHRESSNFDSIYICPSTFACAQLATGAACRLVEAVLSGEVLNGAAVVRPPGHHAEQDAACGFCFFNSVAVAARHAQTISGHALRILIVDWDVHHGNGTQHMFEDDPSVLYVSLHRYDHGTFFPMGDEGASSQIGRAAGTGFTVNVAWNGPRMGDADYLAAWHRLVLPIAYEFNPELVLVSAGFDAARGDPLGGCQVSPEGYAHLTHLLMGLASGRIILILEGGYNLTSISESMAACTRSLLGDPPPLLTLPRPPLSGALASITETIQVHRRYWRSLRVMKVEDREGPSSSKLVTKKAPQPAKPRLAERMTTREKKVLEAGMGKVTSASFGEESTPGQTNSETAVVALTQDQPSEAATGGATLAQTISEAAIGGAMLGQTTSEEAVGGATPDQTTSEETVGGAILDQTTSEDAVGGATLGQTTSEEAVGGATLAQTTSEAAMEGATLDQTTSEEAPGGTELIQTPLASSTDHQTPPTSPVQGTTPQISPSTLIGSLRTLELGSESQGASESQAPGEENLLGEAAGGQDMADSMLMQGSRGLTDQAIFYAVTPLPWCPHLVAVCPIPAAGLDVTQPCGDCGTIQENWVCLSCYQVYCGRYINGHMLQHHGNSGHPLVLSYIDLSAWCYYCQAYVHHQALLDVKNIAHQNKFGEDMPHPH

Histone deacetylase 1 [2] = target: T2, Histone deacetylase 1 (Homo sapiens, UniProt Q13547); test: Inhibition of human recombinant HDAC1 using Boc-lys(Ac)-AMC as substrate preincubated for 20 mins with substrate measured after 60 mins by fluorescence analysis
[3] = target: T3, Histone deacetylase-like amidohydrolase (Alcaligenes sp. (strain DSM 11172) (Bordetella sp. (strain FB188))) (UniProt Q70I53); test: Inhibition of Bordetella sp. (strain FB188) N-terminus His-tagged HDAH expressed in Escherichia coli BL21 (DE3) up to 100 uM; settings: Alcaligenaceae bacterium FB188
T3 sequence (whole entry): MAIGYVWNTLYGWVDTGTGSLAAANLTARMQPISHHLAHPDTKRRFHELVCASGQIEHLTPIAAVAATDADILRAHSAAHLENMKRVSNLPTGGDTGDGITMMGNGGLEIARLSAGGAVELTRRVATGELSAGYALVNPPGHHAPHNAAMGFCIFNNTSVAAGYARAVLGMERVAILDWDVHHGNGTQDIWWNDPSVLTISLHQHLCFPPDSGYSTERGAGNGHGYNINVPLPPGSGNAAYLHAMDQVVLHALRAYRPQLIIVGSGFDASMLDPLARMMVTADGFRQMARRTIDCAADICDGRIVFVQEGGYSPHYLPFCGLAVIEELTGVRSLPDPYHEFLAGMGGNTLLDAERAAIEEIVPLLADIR
Method in brief: (§1)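 Recombinant N-terminal His6-tagged HDAH from Bordetella strain FB188, expressed in E. coli BL21, purified on zinc-loaded His-Trap column, eluted with 500 mM imidazole, dialyzed into assay buffer (>98% pure by SDS-PAGE). Tested directly against compounds; thiols generated in situ from disulfides with TCEP.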

[4] = target: T4, DNA (cytosine-5)-methyltransferase 1 (Homo sapiens, UniProt P26358); test: Inhibition of full length N-terminal His6-tagged human DNMT1 at 120 uM after 1 hr by fluorescence analysis
Method in brief: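 Baculovirus-expressed DNMT1 (80 nM final) with SAM (10 μM final) and hemimethylated hairpin oligo (125 nM final) in MOPS buffer pH 6.5 with 1 mM DTT, 1 h room temperature. Stopped with Gla1 plus 125 μM SAH, developed 7 h; fluorescence Ex 485/Em 520 nm. Thiols made in situ by TCEP reduction; no SAM as full-inhibition control.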

A549 = test: Growth inhibition of human A549 cells after 96 hrs by sulphorhodamine B assay; type: functional; settings: A549, 96 h
Method in brief: (§2)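 SRB growth assay; MCF7 and WI38 seeded 4000 cells/well, A549 2000 cells/well, attached overnight, then exposed to freshly made drug solutions (0.1 to 50 μM) for 96 h. Fixed with cold 10% TCA, stained with 0.4% SRB; absorbance at 540 nm as percent of untreated control, IC50 from mean absorbance.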

MCF7 [5] = test: Growth inhibition of human MCF7 cells after 96 hrs by sulphorhodamine B assay; type: functional; settings: MCF7, 96 h; method in brief: as §2
[6] = Growth inhibition of human WI38 cells after 96 hrs by sulphorhodamine B assay; type: cell-based; settings: WI-38 cells; method in brief: as §2
[7] = target: T5, Histone deacetylase-like amidohydrolase (Alcaligenes sp. (strain DSM 11172) (Bordetella sp. (strain FB188)), UniProt Q70I53); test: Inhibition of Bordetella sp. (strain FB188) N-terminus His-tagged HDAH expressed in Escherichia coli BL21 (DE3); design: species or system Alcaligenaceae bacterium FB188; method in brief: as §1
T5 sequence (Q70I53 whole entry): T3 sequence (whole entry)

Histone deacetylase 8 = target: T6, Histone deacetylase 8 (Homo sapiens, UniProt Q9BY41); test: Inhibition of human recombinant HDAC8 using Boc-lys(Ac)-AMC as substrate preincubated for 20 mins with substrate measured after 60 mins by fluorescence analysis
T6 sequence (Q9BY41 whole entry): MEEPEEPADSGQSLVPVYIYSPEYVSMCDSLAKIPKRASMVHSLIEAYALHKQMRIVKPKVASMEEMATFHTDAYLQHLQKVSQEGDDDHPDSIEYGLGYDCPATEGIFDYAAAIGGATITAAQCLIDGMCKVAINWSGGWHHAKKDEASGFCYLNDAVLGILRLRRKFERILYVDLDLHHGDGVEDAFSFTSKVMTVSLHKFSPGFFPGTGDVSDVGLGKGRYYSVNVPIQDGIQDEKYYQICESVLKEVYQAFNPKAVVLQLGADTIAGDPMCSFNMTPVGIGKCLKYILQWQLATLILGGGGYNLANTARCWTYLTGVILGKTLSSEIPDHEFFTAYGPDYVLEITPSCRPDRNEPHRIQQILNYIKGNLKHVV

Histone deacetylase 1 [8] = target: T2, Histone deacetylase 1; test: Inhibition of HDAC1 in human MCF7 cells assessed as up-regulation of acetylated histone H3 protein level at 1 uM after 24 hrs by Western blot analysis; type: cell-based
Method in brief: (§3)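 MCF7 cells (5 × 10^6 per T75 flask) treated 24 h, harvested by trypsinization, lysed in RIPA on ice; 50 μg total protein resolved on 12% SDS-PAGE, transferred to nitrocellulose and probed for histone, acetylated histone, tubulin, acetylated tubulin, p21 and actin. Untreated cells as negative control.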

MCF7 [9] = test: Inhibition of Class 1 histone deacetylase in human MCF7 cells assessed as up-regulation of p21 protein level at 1 uM after 24 hrs by Western blot analysis; type: cell-based; method in brief: as §3
[10] = target: T7, Protein deacetylase HDAC6 (Homo sapiens) (UniProt Q9UBN7); test: Inhibition of HDAC6 in human MCF7 cells assessed as change in tubulin acetylation level at 1 uM after 24 hrs by Western blot analysis; type: cell-based; method in brief: as §3
T7 sequence (whole entry): T1 sequence (Q9UBN7 whole entry)

Histone deacetylase 1 [11] = target: T2, Histone deacetylase 1; test: Inhibition of HDAC1 in human MCF7 cells assessed as up-regulation of acetylated histone H3 protein level at 5 uM after 24 hrs by Western blot analysis; type: cell-based; method in brief: as §3
MCF7 [12] = test: Inhibition of Class 1 histone deacetylase in human MCF7 cells assessed as up-regulation of p21 protein level at 5 uM after 24 hrs by Western blot analysis; type: cell-based; method in brief: as §3
[13] = target: T7, Protein deacetylase HDAC6 (Homo sapiens); test: Inhibition of HDAC6 in human MCF7 cells assessed as change in tubulin acetylation level at 5 uM after 24 hrs by Western blot analysis; type: cell-based; method in brief: as §3
Bacteria [14] = test: Inhibition of bacterial DNA cytosine-C5 methyltransferase, M.SssI at 50 uM
Method in brief: (§4)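 One unit M.SssI with 1 μg bacteriophage λ DNA in NEBuffer2 (pH 7.9, 1 mM DTT) plus 160 μM SAM, ±inhibitor, 2 h at 37 °C; heat-inactivated 65 °C 20 min. Methylation read by BstUI digestion (10 units, 1 h 60 °C) and 1.5% agarose gel electrophoresis; run four times with positive and negative controls.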

Bacteria [15] = test: Inhibition of bacterial DNA cytosine-C5 methyltransferase, M.SssI at 5 uM; method in brief: as §4
[16] = Inhibition of HDAC in cell extract based assay
[17] = target: T4, DNA (cytosine-5)-methyltransferase 1; test: Inhibition of semi-purified DNMT1
MCF7 [18] = test: Inhibition of Class 1 histone deacetylase in human MCF7 cells assessed as up-regulation of p21 protein level at 0.5 uM after 24 hrs by Western blot analysis; type: cell-based; method in brief: as §3

T4 sequence (P26358 whole entry): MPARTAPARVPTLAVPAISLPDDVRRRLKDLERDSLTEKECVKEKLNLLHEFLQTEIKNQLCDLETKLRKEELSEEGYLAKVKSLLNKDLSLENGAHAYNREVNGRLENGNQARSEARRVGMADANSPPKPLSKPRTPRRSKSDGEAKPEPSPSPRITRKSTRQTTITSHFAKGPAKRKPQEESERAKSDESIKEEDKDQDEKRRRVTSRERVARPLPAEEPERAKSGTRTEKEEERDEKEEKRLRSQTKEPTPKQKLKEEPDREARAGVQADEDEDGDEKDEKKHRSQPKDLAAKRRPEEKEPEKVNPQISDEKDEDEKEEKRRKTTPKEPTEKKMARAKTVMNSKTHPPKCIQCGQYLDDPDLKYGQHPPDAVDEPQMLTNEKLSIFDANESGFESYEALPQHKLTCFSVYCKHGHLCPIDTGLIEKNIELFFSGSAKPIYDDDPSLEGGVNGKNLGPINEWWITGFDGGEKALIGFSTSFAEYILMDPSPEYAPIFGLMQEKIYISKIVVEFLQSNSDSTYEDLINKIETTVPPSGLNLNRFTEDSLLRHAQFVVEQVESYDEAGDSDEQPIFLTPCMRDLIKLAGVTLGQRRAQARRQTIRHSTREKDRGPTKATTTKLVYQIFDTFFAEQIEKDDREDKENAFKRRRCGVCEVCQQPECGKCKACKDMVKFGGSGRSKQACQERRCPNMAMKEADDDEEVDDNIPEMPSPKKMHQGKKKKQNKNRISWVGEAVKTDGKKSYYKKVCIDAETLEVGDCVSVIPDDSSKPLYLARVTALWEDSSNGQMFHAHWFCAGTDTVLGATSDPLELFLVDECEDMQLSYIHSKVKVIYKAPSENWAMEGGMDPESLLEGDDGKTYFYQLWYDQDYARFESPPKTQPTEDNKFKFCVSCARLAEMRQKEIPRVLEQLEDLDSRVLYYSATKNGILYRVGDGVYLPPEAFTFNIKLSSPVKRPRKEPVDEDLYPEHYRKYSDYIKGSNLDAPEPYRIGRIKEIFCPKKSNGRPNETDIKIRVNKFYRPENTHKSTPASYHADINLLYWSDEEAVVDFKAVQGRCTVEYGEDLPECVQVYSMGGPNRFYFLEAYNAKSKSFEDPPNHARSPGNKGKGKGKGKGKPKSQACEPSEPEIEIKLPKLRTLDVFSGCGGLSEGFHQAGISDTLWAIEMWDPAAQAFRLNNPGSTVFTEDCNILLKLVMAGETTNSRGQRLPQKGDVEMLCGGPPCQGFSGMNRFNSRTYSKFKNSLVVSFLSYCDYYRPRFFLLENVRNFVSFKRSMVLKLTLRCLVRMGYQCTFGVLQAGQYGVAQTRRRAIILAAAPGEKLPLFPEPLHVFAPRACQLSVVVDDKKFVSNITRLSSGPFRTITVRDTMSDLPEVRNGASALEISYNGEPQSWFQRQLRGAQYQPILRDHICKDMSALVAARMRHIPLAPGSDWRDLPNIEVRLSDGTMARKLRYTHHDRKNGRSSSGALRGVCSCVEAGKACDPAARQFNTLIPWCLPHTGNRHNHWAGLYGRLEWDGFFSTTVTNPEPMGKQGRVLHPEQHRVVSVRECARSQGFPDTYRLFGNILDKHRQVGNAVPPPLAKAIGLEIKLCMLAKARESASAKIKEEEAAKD
T2 sequence (Q13547 whole entry): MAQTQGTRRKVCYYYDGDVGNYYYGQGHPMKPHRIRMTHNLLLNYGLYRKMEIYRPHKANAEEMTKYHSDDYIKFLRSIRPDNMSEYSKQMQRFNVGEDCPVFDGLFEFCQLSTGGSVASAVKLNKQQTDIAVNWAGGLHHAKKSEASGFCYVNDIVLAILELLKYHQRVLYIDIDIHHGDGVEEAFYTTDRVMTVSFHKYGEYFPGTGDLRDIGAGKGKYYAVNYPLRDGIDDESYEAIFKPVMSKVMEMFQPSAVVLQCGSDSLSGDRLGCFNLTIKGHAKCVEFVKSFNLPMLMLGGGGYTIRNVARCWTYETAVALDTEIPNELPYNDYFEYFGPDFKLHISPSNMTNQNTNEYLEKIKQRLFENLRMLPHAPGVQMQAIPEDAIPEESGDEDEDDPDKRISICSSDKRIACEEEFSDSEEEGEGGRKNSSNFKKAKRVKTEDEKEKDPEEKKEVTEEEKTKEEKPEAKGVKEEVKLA

| Structure (SMILES) | IC50 [1] [µM] | IC50 (Histone deacetylase 1 [2]) [µM] | inhibition [3] | inhibition [4] | GI50 (A549) [µM] | GI50 (MCF7 [5]) [µM] | GI50 at 96 h [6] [µM] | IC50 [7] [µM] | IC50 (Histone deacetylase 8) [µM] | inhibition (Histone deacetylase 1 [8]) | inhibition (MCF7 [9]) | inhibition [10] | inhibition (Histone deacetylase 1 [11]) | inhibition (MCF7 [12]) | inhibition [13] | inhibition (Bacteria [14]) | inhibition (Bacteria [15]) | IC50 [16] [µM] | IC50 [17] [µM] | inhibition (MCF7 [18]) |
| --- | --- | --- | --- | --- | --- | --- | --- | --- | --- | --- | --- | --- | --- | --- | --- | --- | --- | --- | --- | --- |
| COc1ccc(C/C(=N\O)C(=O)NCCS)cc1Br | 3.2 | 0.0018 | inactive | inactive | 0.16 | 0.61 | 1.13 |  |  |  |  |  |  |  |  |  |  |  |  |  |
| O=C(CCNC(=O)/C(Cc1ccc(O)c(Br)c1)=N/O)NO | 0.19 | 0.002 | Active |  | 1.59 | 1.13 | 7.86 | 0.31 | 1.5 | Active | Active | inactive |  |  |  |  |  |  |  |  |
| O=C(NCCS)/C(Cc1ccccc1)=N/O | 3.3 | 0.012 | inactive | inactive | 15.2 | 9.38 | 10.9 |  |  |  |  |  |  |  |  |  |  |  |  |  |
| O=C(NCCS)/C(Cc1ccc(F)c(Br)c1)=N/O | 0.64 | 0.001 | inactive | inactive | 6.24 | 2.87 | 7.72 |  |  |  |  |  |  |  |  |  |  |  |  |  |
| O=C(CCCNC(=O)/C(Cc1ccc(O)c(Br)c1)=N/O)NO | 1.7 | 0.31 | Active |  |  |  |  | 5.25 |  |  |  |  |  |  |  |  |  |  |  |  |
| O=C(NCCSSCCNC(=O)/C(Cc1ccc(O)c(Br)c1)=N/O)/C(Cc1ccc(O)c(Br)c1)=N/O [PSAMMAPLIN A] |  |  |  |  | 7.5 | 1.27 | 3.44 |  |  |  |  |  | Active | Active | inactive | Active | Active | 0.0042 | 0.0186 |  |
| COc1cc(C/C(=N\O)C(=O)NCCS)cc(Br)c1OC | 0.51 | 0.001 | inactive | inactive | 4.4 | 2.25 | 4.31 |  |  |  |  |  |  |  |  |  |  |  |  |  |
| CC(/C=C/C(=O)NO)=C\[C@@H](C)C(=O)c1ccc(N(C)C)cc1 |  |  |  |  |  |  |  |  |  |  |  |  |  |  |  |  |  |  |  | Active |
| O=C(NCCS)/C(Cc1ccc(O)c(Br)c1)=N/O |  | 0.0009 | inactive | inactive | 2.53 | 2.35 | 3.4 | 30.2 | 1.3 |  |  |  |  |  |  | Active | Active |  |  |  |
| CO/N=C(\Cc1ccc(O)c(Br)c1)C(=O)NCCS | 0.22 | 0.027 | inactive | inactive | 10.6 | 19.3 | 24.2 |  |  |  |  |  |  |  |  |  |  |  |  |  |
